Tested on: Fibroblast
Assay: Multiplex assay against human fibroblast
Format: toxicity, cell-based
How it was run: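 Live cells carried four stains from seeding: Hoechst33342, BioTracker Green Microtubule Cytoskeleton Dye, MitoTracker Red and Annexin V Alexa Fluor 680. They were imaged on a CQ1 microscope at 37°C and 5% CO2 after compound addition. Using CellPathfinder machine-learning gating, cells were split into Hoechst high-intensity objects or normal cells, normal cells into healthy, pyknosed or fragmented nuclei, and pyknosed cells into mitotic or apoptotic; tubulin, mitochondrial-mass and membrane-permeability phenotypes are per cents of healthy-nucleus cells.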

[1] = 12 h, 1 µM, compound concentration 1 uM, replicate 1
[2] = 12 h, 1 µM, compound concentration 1 uM, replicate 2
[3] = 12 h, 10 µM, compound concentration 10 uM, replicate 1
[4] = 12 h, 10 µM, compound concentration 10 uM, replicate 2
[5] = 24 h, 1 µM, compound concentration 1 uM, replicate 1
[6] = 24 h, 1 µM, compound concentration 1 uM, replicate 2
[7] = 24 h, 10 µM, compound concentration 10 uM, replicate 1
[8] = 24 h, 10 µM, compound concentration 10 uM, replicate 2
[9] = 48 h, 1 µM, compound concentration 1 uM, replicate 1
[10] = 48 h, 1 µM, compound concentration 1 uM, replicate 2
[11] = 48 h, 10 µM, compound concentration 10 uM, replicate 1
[12] = 48 h, 10 µM, compound concentration 10 uM, replicate 2

Cl.NCCc1ccc(O)c(O)c1 [DOPAMINE HYDROCHLORIDE]
Population Apoptotic (%) [1]: 42% | Population Fragmented Nuclei (%) [1]: 13% | Population Healthy Nuclei (%) [1]: 63% | Population Hoechst High Intensity Objects (%) [1]: 1% | Population Membrane Permeable-Phenotype (%) [1]: 0% | Population Mitochondria Different-Phenotype (%) [1]: 1% | Population Mitotic Cells (%) [1]: 57% | Population Normal (%) [1]: 98% | Population Pyknosed Nuclei (%) [1]: 23% | Population Tubulin-Different-Phenotype (%) [1]: 34% | Total Cell Count [1]: 115 | Population Apoptotic (%) [2]: 44% | Population Fragmented Nuclei (%) [2]: 34% | Population Healthy Nuclei (%) [2]: 40% | Population Membrane Permeable-Phenotype (%) [2]: 4% | Population Mitochondria Different-Phenotype (%) [2]: 6% | Population Mitotic Cells (%) [2]: 55% | Population Pyknosed Nuclei (%) [2]: 24% | Population Tubulin-Different-Phenotype (%) [2]: 45% | Total Cell Count [2]: 152 | Population Apoptotic (%) [3]: 56% | Population Fragmented Nuclei (%) [3]: 14% | Population Healthy Nuclei (%) [3]: 62% | Population Hoechst High Intensity Objects (%) [3]: 3% | Population Membrane Permeable-Phenotype (%) [3]: 0% | Population Mitochondria Different-Phenotype (%) [3]: 3% | Population Mitotic Cells (%) [3]: 43% | Population Normal (%) [3]: 96% | Population Pyknosed Nuclei (%) [3]: 23% | Population Tubulin-Different-Phenotype (%) [3]: 14% | Total Cell Count [3]: 135 | Population Apoptotic (%) [4]: 41% | Population Fragmented Nuclei (%) [4]: 35% | Population Healthy Nuclei (%) [4]: 40% | Population Hoechst High Intensity Objects (%) [4]: 4% | Population Membrane Permeable-Phenotype (%) [4]: 6% | Population Mitochondria Different-Phenotype (%) [4]: 6% | Population Mitotic Cells (%) [4]: 58% | Population Normal (%) [4]: 95% | Population Tubulin-Different-Phenotype (%) [4]: 44% | Total Cell Count [4]: 127 | Population Apoptotic (%) [5]: 55% | Population Fragmented Nuclei (%) [5]: 14% | Population Healthy Nuclei (%) [5]: 69% | Population Hoechst High Intensity Objects (%) [5]: 0% | Population Membrane Permeable-Phenotype (%) [5]: 1% | Population Mitochondria Different-Phenotype (%) [5]: 1% | Population Mitotic Cells (%) [5]: 44% | Population Normal (%) [5]: 99% | Population Pyknosed Nuclei (%) [5]: 16% | Population Tubulin-Different-Phenotype (%) [5]: 31% | Total Cell Count [5]: 112 | Population Apoptotic (%) [6]: 51% | Population Fragmented Nuclei (%) [6]: 34% | Population Healthy Nuclei (%) [6]: 47% | Population Hoechst High Intensity Objects (%) [6]: 2% | Population Membrane Permeable-Phenotype (%) [6]: 7% | Population Mitochondria Different-Phenotype (%) [6]: 0% | Population Mitotic Cells (%) [6]: 48% | Population Normal (%) [6]: 97% | Population Pyknosed Nuclei (%) [6]: 18% | Population Tubulin-Different-Phenotype (%) [6]: 37% | Total Cell Count [6]: 150 | Population Apoptotic (%) [7]: 55% | Population Fragmented Nuclei (%) [7]: 16% | Population Healthy Nuclei (%) [7]: 69% | Population Hoechst High Intensity Objects (%) [7]: 2% | Population Membrane Permeable-Phenotype (%) [7]: 1% | Population Mitochondria Different-Phenotype (%) [7]: 5% | Population Mitotic Cells (%) [7]: 44% | Population Normal (%) [7]: 97% | Population Pyknosed Nuclei (%) [7]: 13% | Population Tubulin-Different-Phenotype (%) [7]: 22% | Total Cell Count [7]: 136 | Population Apoptotic (%) [8]: 47% | Population Fragmented Nuclei (%) [8]: 37% | Population Healthy Nuclei (%) [8]: 46% | Population Hoechst High Intensity Objects (%) [8]: 3% | Population Membrane Permeable-Phenotype (%) [8]: 3% | Population Mitochondria Different-Phenotype (%) [8]: 7% | Population Mitotic Cells (%) [8]: 52% | Population Normal (%) [8]: 96% | Population Pyknosed Nuclei (%) [8]: 15% | Population Tubulin-Different-Phenotype (%) [8]: 56% | Total Cell Count [8]: 126 | Population Apoptotic (%) [9]: 36% | Population Fragmented Nuclei (%) [9]: 22% | Population Healthy Nuclei (%) [9]: 66% | Population Hoechst High Intensity Objects (%) [9]: 6% | Population Membrane Permeable-Phenotype (%) [9]: 1% | Population Mitochondria Different-Phenotype (%) [9]: 2% | Population Mitotic Cells (%) [9]: 63% | Population Normal (%) [9]: 93% | Population Pyknosed Nuclei (%) [9]: 10% | Population Tubulin-Different-Phenotype (%) [9]: 28% | Total Cell Count [9]: 110 | Population Apoptotic (%) [10]: 38% | Population Fragmented Nuclei (%) [10]: 33% | Population Healthy Nuclei (%) [10]: 52% | Population Membrane Permeable-Phenotype (%) [10]: 5% | Population Mitochondria Different-Phenotype (%) [10]: 3% | Population Mitotic Cells (%) [10]: 61% | Population Pyknosed Nuclei (%) [10]: 14% | Population Tubulin-Different-Phenotype (%) [10]: 43% | Total Cell Count [10]: 159 | Population Apoptotic (%) [11]: 87% | Population Fragmented Nuclei (%) [11]: 21% | Population Healthy Nuclei (%) [11]: 66% | Population Hoechst High Intensity Objects (%) [11]: 4% | Population Membrane Permeable-Phenotype (%) [11]: 0% | Population Mitochondria Different-Phenotype (%) [11]: 4% | Population Mitotic Cells (%) [11]: 12% | Population Normal (%) [11]: 95% | Population Pyknosed Nuclei (%) [11]: 11% | Population Tubulin-Different-Phenotype (%) [11]: 25% | Total Cell Count [11]: 141 | Population Apoptotic (%) [12]: 90% | Population Fragmented Nuclei (%) [12]: 31% | Population Healthy Nuclei (%) [12]: 60% | Population Hoechst High Intensity Objects (%) [12]: 0% | Population Membrane Permeable-Phenotype (%) [12]: 7% | Population Mitotic Cells (%) [12]: 10% | Population Normal (%) [12]: 99% | Population Pyknosed Nuclei (%) [12]: 8% | Population Tubulin-Different-Phenotype (%) [12]: 56% | Total Cell Count [12]: 116

Reference: ChEMBL document CHEMBL5058577, “EUbOPEN Chemogenomics Library 2 (Multiplex)” (2022)
